The subject of assay [1] is MCF7. The assay is described as follows: Induction of apoptosis in human MCF7 cells assessed as chromatin condensation at 50 to 100 nM after 48 hrs by Hoechst 33242-staining based fluorescence microscopic analysis. The class given is functional, cell-based. The procedure, abridged:
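MCF-7 cells were seeded at 1×10^5 cells/mL, exposed to compound at 50 or 100 nM, with DMSO vehicle as control. They were fixed in 4% paraformaldehyde for 10 min at 4 °C and stained with Hoechst 33242 (2 µg/mL) for 10 min at room temperature. Nuclear morphology was imaged by fluorescence microscopy in random fields.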

Assay [2] can be described thus: Cell cycle arrest in human MCF7 cells assessed as reduction in DNA content at G0/G1 phase at 50 to 100 nM after 48 hrs by propidium iodide-staining based FACS analysis. The class given is functional. The method in brief: (§1)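 MCF-7 cells were incubated 48 h with compound at 50 or 100 nM; nocodazole 100 nM was the reference. Untreated and treated cells were harvested, washed in PBS, fixed in ice-cold 70% ethanol, stained with propidium iodide and analysed by flow cytometry for cell-cycle phase distribution.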
(A flow cytometer gives signals particle by particle.)

The subject of assay [3] is MCF7. The assay is described as follows: Induction of apoptosis in human MCF7 cells after 48 hrs by Annexin V FITC/propidium iodide-based FACS analysis. The class given is functional, cell-based.
For assay [4], the system named is MCF7. Description: Induction of apoptosis in human MCF7 cells assessed as early apoptotic cells at 50 nM after 48 hrs by Annexin V FITC/propidium iodide-based FACS analysis (reference value: 2.4 %). The class given is functional.
The subject of assay [5] is MCF7. The assay is described as follows: Induction of apoptosis in human MCF7 cells assessed as late apoptotic cells at 100 nM after 48 hrs by Annexin V FITC/propidium iodide-based FACS analysis (reference value: 4.2 %). The class given is functional.
A short description of assay [6]: Antiproliferative activity against human MIAPaCa2 cells after 48 hrs by SRB assay. The class given is functional. The settings on record: MIA PaCa-2, 48 h. The procedure, abridged:
(§2)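 SRB assay in ATCC-sourced cells grown in DMEM with 10% FBS and penicillin/streptomycin at 37 °C, 5% CO2. Cells were plated at densities set by doubling time and incubated 24 h before dosing. Compounds (DMSO 10 mM stock diluted in medium) were tested at 0.01, 0.1, 1, 10 and 100 µM with 48 h continuous exposure. Cells were fixed in cold 10% TCA and stained with 0.057% SRB; OD was read at 510 nm. GI50 was derived from time-zero, control and test absorbances and reported as the mean of three independent experiments.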
For orientation: The SRB assay estimates cell density from bound dye.

Assay [7] deals with MCF7. Description: Induction of apoptosis in human MCF7 cells assessed as intracellular ROS generation at 100 nM after 48 hrs by carboxy-DCFDA staining based fluorescence microscopic analysis. The class given is functional, cell-based. The method in brief:
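MCF-7 cells were plated at 1×10^5 cells/mL, adhered overnight and treated at 50 or 100 nM. Methods and legend state 24 h treatment; the results text states 48 h. Cells were PBS-washed, fixed in 4% paraformaldehyde and exposed to carboxy-DCFDA for 30 min in the dark at room temperature. DCF fluorescence was assessed by fluorescence microscopy.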

Assay [8] can be described thus: Antiproliferative activity against human MCF7 cells after 48 hrs by SRB assay. The class given is functional. The settings on record: MCF7, 48 h. The procedure, abridged: as §2
Assay [9] in a line: Antiproliferative activity against human HeLa cells after 48 hrs by SRB assay. The class given is functional. The method in brief: as §2
Assay [10] concerns MCF7. The assay is described as follows: Induction of apoptosis in human MCF7 cells assessed as necrotic cells at 100 nM after 48 hrs by Annexin V FITC/propidium iodide-based FACS analysis (reference value: 0.4 %). The class given is functional.
The test system of assay [11] is MCF7. The assay is described as follows: Induction of apoptosis in human MCF7 cells assessed as viable cells at 100 nM after 48 hrs by Annexin V FITC/propidium iodide-based FACS analysis (reference value: 93.1 %). The class given is functional. The settings on record: MCF7, 48 h, read-out: Activity.
Assay [12] in a line: Cell cycle arrest in human MCF7 cells assessed as accumulation at G2/M phase after 48 hrs by propidium iodide-staining based FACS analysis. The class given is functional. The method in brief:
as §1

For assay [13], the system named is MCF7. The assay is described as follows: Induction of apoptosis in human MCF7 cells assessed as late apoptotic cells at 50 nM after 48 hrs by Annexin V FITC/propidium iodide-based FACS analysis (reference value: 4.2 %). The class given is functional.
In assay [14] the test system is MCF7. The assay is described as follows: Induction of apoptosis in human MCF7 cells assessed as reduction in mitochondrial membrane potential at 50 to 100 nM after 48 hrs by rhodamine 123-staining based fluorescence microscopic analysis. The class given is functional, cell-based. The procedure, abridged: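 MCF-7 cells were plated at 1×10^5 cells/mL and allowed to adhere overnight, then treated at 50 or 100 nM. After PBS washes they were loaded with rhodamine 123 (5 µg/ml) for 30 min in the dark at 37 °C. Loss of green fluorescence was assessed by fluorescence microscopy.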

Assay [15] relates to MCF7. Description: Induction of apoptosis in human MCF7 cells assessed as necrotic cells at 50 nM after 48 hrs by Annexin V FITC/propidium iodide-based FACS analysis (reference value: 0.4 %). The class given is functional.
The nature of assay [16]: Downregulation of CDK1 in human MCF7 cells at 50 to 100 nM after 48 hrs by Western blot analysis. The class given is functional, cell-based. The procedure, abridged:
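MCF-7 cells were treated 48 h at 50 or 100 nM and lysed in RIPA buffer. Lysate (50 µg per lane) was resolved on 10% SDS-PAGE and transferred to PVDF. Membranes were BSA-blocked, probed with primary antibody for 24 h and detected by chemiluminescence, with β-actin as loading control.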
On the technique in general: Immunoblotting shows a protein as a band on a membrane.

In assay [17] the test system is MCF7. Description: Induction of apoptosis in human MCF7 cells assessed as viable cells at 50 nM after 48 hrs by Annexin V FITC/propidium iodide-based FACS analysis (reference value: 93.1 %). The class given is functional. To be noted: MCF7, 48 h, read-out: Activity.
For assay [18], the system named is MCF7. Description: Induction of apoptosis in human MCF7 cells assessed as early apoptotic cells at 100 nM after 48 hrs by Annexin V FITC/propidium iodide-based FACS analysis (reference value: 2.4 %). The class given is functional.

The results in this text go back to ChEMBL document CHEMBL3865795, “Design, synthesis and biological evaluation of N-((1-benzyl-1H-1,2,3-triazol-4-yl)methyl)-1,3-diphenyl-1H-pyrazole-4-carboxamides as CDK1/Cdc2 inhibitors” (2016).

As usually defined, the GI50 is the concentration giving 50% growth inhibition. Lower therefore signals greater sensitivity of the cells.

Molecules are shown by their SMILES. Calls of active or inactive are those of the source. The rule behind the calls is not given here.

Regarding `O=C(NCc1cn(Cc2ccc(Cl)cc2)nn1)c1cn(-c2ccccc2)nc1-c1ccc(F)cc1`, the outcome in assay [1], in assay [2], in assay [7], in [14] and in [16] was Active. Further, the Activity entry was “Dose-dependent effect” in [3]; 5.2% in [4]; 20.5% in [5]; 2% in assay [10]; “Dose-dependent effect” in assay [12]; 10.3% in assay [13]. Moreover, the values for the Activity in assay [15] and in assay [18] were 0.7% and 8.2%, respectively. The GI50 in assay [6] was 280 nM; in [8], 130 nM; in assay [9], 210 nM. In assay [11], the viability at 0.1 µM was 69.3%. Besides, in assay [17], the viability at 0.05 µM turned out to be 83.8%.

Take `COc1cc(Cn2cc(CNC(=O)c3cn(-c4ccccc4)nc3-c3ccc(Cl)cc3)nn2)cc(OC)c1`: the result in assay [1], in assay [2], in [7], in [14] and in assay [16] was Active. Besides, the Activity entry was “Dose-dependent effect” in assay [3]; 5.6% in assay [4]; 28.6% in [5]; 2.2% in assay [10]; “Dose-dependent effect” in [12]; 10.2% in assay [13]. The Activity in assay [15] amounted to 0.9%; in assay [18], 7.8%. In addition, the GI50 in [6] was 340 nM; in assay [8] it was 150 nM; in assay [9] it was 730 nM. Also, in assay [11], the viability at 0.1 µM came to 61.4%. The viability at 0.05 µM in [17] stood at 83.2%.
